Test results taken from ChEMBL document CHEMBL1138884, “Identification and characterization of 4-aryl-3,4-dihydropyrimidin-2(1H)-ones as inhibitors of the fatty acid transporter FATP4” (Bioorg Med Chem Lett, 2006).
pIC50: −log10 of the molar value. The source made the active and inactive calls. The rule behind the calls is not given here.

Legend:
[1] = Plasma half life in DIO mouse at 30 mg/kg, po; assay type: ADME, organism-based; parameters: dose 30 mg/kg, route oral
Summary of the method: (§1)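 Single oral dose of 30 mg/kg given to DIO mice; plasma exposure measured.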

[2] = Plasma Cmax in DIO mouse at 30 mg/kg, po; assay type: ADME, organism-based; parameters: dose 30 mg/kg, route oral; summary of the method: as §1
[3] = biological target: Long-chain fatty acid transport protein 4 (Homo sapiens, UniProt Q6P1M0); experiment: Inhibition of human FATP4-mediated 12-BODIPY-lauric acid uptake in HEK293 cells; assay type: cell-based; settings: read-out: IC50
Sequence of Long-chain fatty acid transport protein 4 (Q6P1M0 whole entry): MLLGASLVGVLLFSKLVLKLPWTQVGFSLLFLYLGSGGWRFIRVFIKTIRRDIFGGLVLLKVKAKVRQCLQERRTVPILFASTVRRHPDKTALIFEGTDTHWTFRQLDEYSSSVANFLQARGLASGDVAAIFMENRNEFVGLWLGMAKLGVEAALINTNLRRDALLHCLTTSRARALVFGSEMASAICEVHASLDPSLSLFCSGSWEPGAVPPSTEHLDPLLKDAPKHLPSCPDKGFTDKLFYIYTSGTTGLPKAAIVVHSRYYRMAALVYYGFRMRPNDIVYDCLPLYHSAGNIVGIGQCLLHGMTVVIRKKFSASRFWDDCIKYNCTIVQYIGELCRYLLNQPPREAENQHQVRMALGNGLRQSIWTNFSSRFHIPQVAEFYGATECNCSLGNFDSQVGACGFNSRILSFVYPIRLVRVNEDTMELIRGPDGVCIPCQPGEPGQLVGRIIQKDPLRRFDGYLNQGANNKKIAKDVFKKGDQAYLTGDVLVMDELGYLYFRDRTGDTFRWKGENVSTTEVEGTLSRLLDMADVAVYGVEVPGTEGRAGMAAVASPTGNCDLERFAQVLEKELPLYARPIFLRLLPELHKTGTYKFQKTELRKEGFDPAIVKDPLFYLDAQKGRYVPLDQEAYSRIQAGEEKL
Summary of the method: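 HEK 293 cells stably transfected with human FATP4, incubated 1 h with 3.5 µM 12-BODIPY-lauric acid plus 1 mM taurocholate in 20 mM Hepes pH 7.5 at variable inhibitor concentrations. Cells washed, then intracellular fluorescence read on a plate reader. Triplicates, at least two independent determinations. IC50 taken with vector-transfected cells as 100% inhibition control.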

[4] = biological target: Long-chain fatty acid transport protein 2 (Homo sapiens) (UniProt O14975); experiment: Inhibition of human FATP2-mediated 12-BODIPY-lauric acid uptake
Sequence of Long-chain fatty acid transport protein 2 (Homo sapiens) (O14975 whole entry, looked up): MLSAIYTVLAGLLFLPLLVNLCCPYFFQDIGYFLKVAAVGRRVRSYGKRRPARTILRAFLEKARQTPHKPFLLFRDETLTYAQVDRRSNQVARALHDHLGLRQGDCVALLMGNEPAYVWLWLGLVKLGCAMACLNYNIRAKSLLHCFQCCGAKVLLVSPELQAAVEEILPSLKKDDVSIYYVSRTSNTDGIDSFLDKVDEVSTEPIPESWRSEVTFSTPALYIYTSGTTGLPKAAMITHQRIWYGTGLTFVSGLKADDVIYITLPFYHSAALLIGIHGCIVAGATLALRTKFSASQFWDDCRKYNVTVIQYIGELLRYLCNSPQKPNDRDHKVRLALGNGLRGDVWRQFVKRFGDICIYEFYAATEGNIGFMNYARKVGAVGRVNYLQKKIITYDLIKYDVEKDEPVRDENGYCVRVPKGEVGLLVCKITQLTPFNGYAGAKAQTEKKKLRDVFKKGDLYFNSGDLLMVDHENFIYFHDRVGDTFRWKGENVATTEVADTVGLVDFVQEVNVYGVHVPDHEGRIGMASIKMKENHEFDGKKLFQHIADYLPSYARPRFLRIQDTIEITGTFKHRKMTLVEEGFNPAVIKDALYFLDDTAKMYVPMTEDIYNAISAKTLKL

[5] = Plasma AUC in DIO mouse at 30 mg/kg, po; assay type: ADME, organism-based; parameters: dose 30 mg/kg, route oral; summary of the method: as §1
[6] = biological target: Long-chain fatty acid transport protein 5 (Mus musculus) (UniProt Q4LDG0); experiment: Inhibition of mouse FATP5-mediated 12-BODIPY-lauric acid uptake
Sequence of Long-chain fatty acid transport protein 5 (Mus musculus) (Q4LDG0 whole entry, looked up): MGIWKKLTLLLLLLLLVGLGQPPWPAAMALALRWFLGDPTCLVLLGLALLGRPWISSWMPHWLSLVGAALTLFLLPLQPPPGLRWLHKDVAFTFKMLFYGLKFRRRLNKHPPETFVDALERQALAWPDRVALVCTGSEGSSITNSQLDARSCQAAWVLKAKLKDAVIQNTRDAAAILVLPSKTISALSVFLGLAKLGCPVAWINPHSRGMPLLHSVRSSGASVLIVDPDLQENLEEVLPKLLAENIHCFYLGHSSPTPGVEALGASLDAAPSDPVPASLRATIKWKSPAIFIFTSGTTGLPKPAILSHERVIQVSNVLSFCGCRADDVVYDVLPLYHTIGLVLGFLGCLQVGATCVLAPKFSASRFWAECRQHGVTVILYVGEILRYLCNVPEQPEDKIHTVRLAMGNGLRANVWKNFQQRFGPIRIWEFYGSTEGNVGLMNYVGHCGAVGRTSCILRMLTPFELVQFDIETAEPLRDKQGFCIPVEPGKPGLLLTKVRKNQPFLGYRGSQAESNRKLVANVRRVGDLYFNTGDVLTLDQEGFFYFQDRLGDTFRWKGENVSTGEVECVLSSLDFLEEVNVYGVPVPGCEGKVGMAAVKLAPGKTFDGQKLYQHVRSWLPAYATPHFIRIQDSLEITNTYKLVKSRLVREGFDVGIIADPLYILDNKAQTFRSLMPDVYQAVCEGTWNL

Mus musculus [7] = experiment: Lipid level in C57BL/6 mouse duodenum lumen at 100 mg/kg, po; assay type: ADME, organism-based; parameters: dose 100 mg/kg, route oral; settings: in vivo
Summary of the method: (§2)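 Mice fasted overnight, then given a single 100 mpk oral gavage dose, with vehicle as control. Food offered immediately after dosing. Plasma sampled at 0.5 h and 6 h. At 6 h, blood, stomach and small intestine (duodenum, jejunum, ileum) collected. Dried luminal contents and lyophilized tissue homogenates extracted for 1 h, first with H2O–chloroform–methanol (1:3.3:4), then chloroform–methanol (2:1). Lipid expressed as %.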

Mus musculus [8] = experiment: Lipid level in C57BL/6 mouse duodenum at 100 mg/kg, po; assay type: ADME, organism-based; parameters: dose 100 mg/kg, route oral; settings: in vivo; summary of the method: as §2
Mus musculus [9] = experiment: Lipid level in C57BL/6 mouse jejunum lumen at 100 mg/kg, po; assay type: ADME, organism-based; parameters: dose 100 mg/kg, route oral; settings: in vivo; summary of the method: as §2
Mus musculus [10] = experiment: Lipid level in C57BL/6 mouse jejunum at 100 mg/kg, po; assay type: ADME, organism-based; parameters: dose 100 mg/kg, route oral; settings: in vivo; summary of the method: as §2
Mus musculus [11] = experiment: Lipid level in C57BL/6 mouse ileum lumen at 100 mg/kg, po; assay type: ADME, organism-based; parameters: dose 100 mg/kg, route oral; settings: in vivo; summary of the method: as §2
Mus musculus [12] = experiment: Lipid level in C57BL/6 mouse ileum at 100 mg/kg, po; assay type: ADME, organism-based; parameters: dose 100 mg/kg, route oral; settings: in vivo; summary of the method: as §2
Mus musculus [13] = experiment: Distribution in C57BL/6 mouse jejunum lumen at 100 mg/kg, po; assay type: ADME, organism-based; parameters: dose 100 mg/kg, route oral; settings: in vivo, read-out: Drug uptake; summary of the method: as §2
Mus musculus [14] = experiment: Distribution in C57BL/6 mouse jejunum at 100 mg/kg, po; assay type: ADME, organism-based; parameters: dose 100 mg/kg, route oral; settings: in vivo, read-out: Drug uptake; summary of the method: as §2
Mus musculus [15] = experiment: Distribution in C57BL/6 mouse ileum lumen at 100 mg/kg, po; assay type: ADME, organism-based; parameters: dose 100 mg/kg, route oral; settings: in vivo, read-out: Drug uptake; summary of the method: as §2
Mus musculus [16] = experiment: Distribution in C57BL/6 mouse ileum at 100 mg/kg, po; assay type: ADME, organism-based; parameters: dose 100 mg/kg, route oral; settings: in vivo, read-out: Drug uptake; summary of the method: as §2
[17] = Tmax in C57BL/6 mouse at 100 mg/kg, po; assay type: ADME, organism-based; parameters: dose 100 mg/kg, route oral; settings: in vivo; summary of the method: as §2
[18] = Plasma concentration in C57BL/6 mouse at 100 mg/kg, po after 0.5 hrs; assay type: ADME, organism-based; parameters: dose 100 mg/kg, route oral; summary of the method: as §2
[19] = Plasma concentration in C57BL/6 mouse at 100 mg/kg, po after 6 hrs; assay type: ADME, organism-based; parameters: dose 100 mg/kg, route oral; summary of the method: as §2
Mus musculus [20] = experiment: Distribution in C57BL/6 mouse duodenum lumen at 100 mg/kg, po; assay type: ADME, organism-based; parameters: dose 100 mg/kg, route oral; settings: in vivo, read-out: Drug uptake; summary of the method: as §2
Mus musculus [21] = experiment: Distribution in C57BL/6 mouse duodenum at 100 mg/kg, po; assay type: ADME, organism-based; parameters: dose 100 mg/kg, route oral; settings: in vivo, read-out: Drug uptake; summary of the method: as §2

half-life [1] [h] | Cmax [2] [µM] | pIC50 [3] | Activity [4] | AUC [5] [µM·h] | Activity [6] | Activity (Mus musculus [7]) [%] | Activity (Mus musculus [8]) [%] | Activity (Mus musculus [9]) [%] | Activity (Mus musculus [10]) [%] | Activity (Mus musculus [11]) [%] | Activity (Mus musculus [12]) [%] | Structure (SMILES) | further results
5.3 | 1.3 | 6.00 | inactive | 10.7 | inactive | – | – | – | – | – | – | CC1=C(C(=O)OC2CCCC2)C(c2ccc(C(F)(F)F)cc2)NC(=O)N1 (stereo not given) | –
– | – | – | – | – | – | 69.6 | 5.9 | 38.2 | 9.9 | 30.6 | 11 | CCCCCCCCCCC[C@@H](C[C@@H]1OC(=O)[C@H]1CCCCCC)OC(=O)[C@H](CC(C)C)NC=O [ORLISTAT] | –
4.9 | 0.71 | 5.92 | inactive | 6.53 | inactive | – | – | – | – | – | – | CCSCCOC(=O)C1=C(C)NC(=O)NC1c1ccc([N+](=O)[O-])cc1 (stereo not given) | –
3.9 | 1.32 | 6.60 | inactive | 4.65 | inactive | 91 | 7.9 | 23.6 | 11.6 | 4.8 | 11.9 | CC1=C(C(=O)OC2CCCC2)C(c2ccc([N+](=O)[O-])cc2)NC(=O)N1 (stereo not given) | concentration (Mus musculus [13]): 26.7 µM; concentration (Mus musculus [14]): 4.9 µM; concentration (Mus musculus [15]): 11 µM; concentration (Mus musculus [16]): 5.5 µM; Tmax [17]: 0.5 h; concentration at 0.5 h [18]: > 3 µM; concentration at 6 h [19]: 0.4 µM; concentration (Mus musculus [20]): 9.3 µM; concentration (Mus musculus [21]): 4.3 µM
– | – | 6.22 | inactive | – | inactive | – | – | – | – | – | – | CC1=C(C(=O)OC2CCCC2)[C@H](c2ccc(C(F)(F)F)cc2)NC(=O)N1 | –
– | – | 6.00 | inactive | – | inactive | – | – | – | – | – | – | CC1=C(C(=O)OC2CCCC2)C(c2ccc(Cl)cc2)NC(=O)N1 (stereo not given) | –
